# Experimental data published in ChEMBL document CHEMBL4396871, “Leveraging a Low-Affinity Diazaspiro Orthosteric Fragment to Reduce Dopamine D3 Receptor (D3R) Ligand Promiscuity across Highly Conserved Aminergic G-Protein-Coupled Receptors (GPCRs)” (J Med Chem, 2019).
# Experiments:
# [1] = target: Muscarinic acetylcholine receptor M5 (Homo sapiens) (UniProt P08912); assay: Displacement of [3H]-QNB/[3H]-NMS from human muscarinic M5 receptor expressed in stable CHO cells at 10 uM after 90 mins by microbeta scintillation counting method relative to control; type: cell-based
# Outline: (§1)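 Primary screen at 10 μM compound, expressed as % receptor inhibition, from at least three experiments.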
# [2] = target: Delta-type opioid receptor (Homo sapiens) (UniProt P41143); assay: Displacement of [3H]-DADLE from human DOR stably expressed in HEK cell membranes at 10 uM after 90 mins by microbeta scintillation counting method relative to control; outline: as §1
# [3] = target: 5-hydroxytryptamine receptor 1E (Homo sapiens) (UniProt P28566); assay: Displacement of [3H]-5-HT from recombinant human 5HT1E receptor stably expressed in HEK cell membranes at 10 uM measured after 90 mins by microbeta scintillation counting method relative to control; outline: as §1
# Sequence of 5-hydroxytryptamine receptor 1E (Homo sapiens) (P28566 whole entry): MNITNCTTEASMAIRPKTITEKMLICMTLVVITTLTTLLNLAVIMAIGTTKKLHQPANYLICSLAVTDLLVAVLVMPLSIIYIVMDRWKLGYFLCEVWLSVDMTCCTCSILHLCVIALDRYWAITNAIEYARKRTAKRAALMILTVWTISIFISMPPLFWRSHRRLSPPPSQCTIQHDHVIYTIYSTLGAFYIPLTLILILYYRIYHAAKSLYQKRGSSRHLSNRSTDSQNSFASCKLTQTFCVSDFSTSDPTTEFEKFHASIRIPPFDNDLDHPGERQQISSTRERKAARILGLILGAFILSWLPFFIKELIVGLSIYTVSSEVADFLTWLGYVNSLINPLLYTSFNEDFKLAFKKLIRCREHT
# [4] = target: Sodium-dependent dopamine transporter (Homo sapiens) (UniProt Q01959); assay: Displacement of [3H]-Win35428 from recombinant human DAT stably expressed in HEK cells at 10 uM measured after 90 mins by microbeta scintillation counting method relative to control; type: cell-based; outline: as §1
# Sequence of Sodium-dependent dopamine transporter (Homo sapiens) (Q01959 whole entry): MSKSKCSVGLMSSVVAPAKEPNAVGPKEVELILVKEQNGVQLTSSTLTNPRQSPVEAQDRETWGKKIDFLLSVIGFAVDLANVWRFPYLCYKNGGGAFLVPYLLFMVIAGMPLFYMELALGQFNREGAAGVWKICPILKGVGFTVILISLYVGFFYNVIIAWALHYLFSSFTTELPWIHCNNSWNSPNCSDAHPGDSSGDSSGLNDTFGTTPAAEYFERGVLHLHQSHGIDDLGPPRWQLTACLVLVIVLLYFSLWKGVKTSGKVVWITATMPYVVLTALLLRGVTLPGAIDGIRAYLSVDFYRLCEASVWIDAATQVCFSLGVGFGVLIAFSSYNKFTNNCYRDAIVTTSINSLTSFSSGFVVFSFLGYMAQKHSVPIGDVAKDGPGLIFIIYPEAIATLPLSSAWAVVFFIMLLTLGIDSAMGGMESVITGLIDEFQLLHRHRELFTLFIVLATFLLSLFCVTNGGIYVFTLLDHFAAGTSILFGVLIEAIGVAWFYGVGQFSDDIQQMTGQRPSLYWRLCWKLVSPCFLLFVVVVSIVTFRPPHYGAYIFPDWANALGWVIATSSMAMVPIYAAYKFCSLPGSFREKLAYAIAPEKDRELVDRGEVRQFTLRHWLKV
# [5] = target: Alpha-1A adrenergic receptor (Homo sapiens, UniProt P35348); assay: Displacement of [3H]-prazosin from recombinant human alpha1A adrenergic receptor measured after 90 mins by microbeta scintillation counting method
# D(3) dopamine receptor [6] = target: T1, D(3) dopamine receptor (Homo sapiens, UniProt P35462); assay: Displacement of [3H]N-methylspiperone from D3 receptor (unknown origin) measured after 90 mins by microbeta scintillation counting method relative to control
# T1 sequence (P35462 whole entry): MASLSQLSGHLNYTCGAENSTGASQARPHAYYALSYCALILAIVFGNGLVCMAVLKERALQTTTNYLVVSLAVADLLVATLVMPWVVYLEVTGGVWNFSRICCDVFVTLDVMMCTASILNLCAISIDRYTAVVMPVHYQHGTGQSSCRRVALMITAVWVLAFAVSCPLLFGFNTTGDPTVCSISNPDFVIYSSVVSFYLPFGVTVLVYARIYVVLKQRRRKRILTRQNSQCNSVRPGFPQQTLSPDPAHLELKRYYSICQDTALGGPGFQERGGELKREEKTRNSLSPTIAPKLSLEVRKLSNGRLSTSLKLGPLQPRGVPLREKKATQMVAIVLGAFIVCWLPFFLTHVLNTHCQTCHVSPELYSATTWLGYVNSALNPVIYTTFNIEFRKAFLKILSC
# [7] = target: Alpha-2C adrenergic receptor (Homo sapiens, UniProt P18825); assay: Displacement of [3H]-rauwolscine from recombinant human alpha2C adrenergic receptor stably expressed in MDCK cells measured after 90 mins by microbeta scintillation counting method; type: cell-based
# Sequence of Alpha-2C adrenergic receptor (P18825 whole entry): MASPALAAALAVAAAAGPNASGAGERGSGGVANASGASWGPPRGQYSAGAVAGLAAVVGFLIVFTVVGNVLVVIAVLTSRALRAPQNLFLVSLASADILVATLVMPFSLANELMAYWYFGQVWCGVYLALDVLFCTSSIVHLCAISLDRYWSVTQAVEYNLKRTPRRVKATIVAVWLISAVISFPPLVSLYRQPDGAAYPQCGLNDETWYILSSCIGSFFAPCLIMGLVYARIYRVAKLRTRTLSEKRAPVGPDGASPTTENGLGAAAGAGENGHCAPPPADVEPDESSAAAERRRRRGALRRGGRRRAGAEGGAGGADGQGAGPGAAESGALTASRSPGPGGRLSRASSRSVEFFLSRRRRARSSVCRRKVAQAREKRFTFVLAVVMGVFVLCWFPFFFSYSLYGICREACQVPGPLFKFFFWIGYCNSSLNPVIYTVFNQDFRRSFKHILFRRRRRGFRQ
# [8] = target: GABA-A receptor; anion channel (Rattus norvegicus) (UniProt O09028+P15431+P18506+P18508+P19969+P20236+P23574+P23576+P28471+P28473+P30191+P62813+P63079+P63138+Q91ZM7+Q9ES14); assay: Displacement of [3H]-muscimol from rat brain GABAA receptor at 10 uM measured after 90 mins by microbeta scintillation counting method relative to control; outline: as §1
# [9] = target: Histamine H4 receptor (Homo sapiens) (UniProt Q9H3N8); assay: Displacement of [3H]-histamine from human histamine H4 receptor stably expressed in HEKT cell membranes at 10 uM after 90 mins by microbeta scintillation counting method relative to control; outline: as §1
# [10] = target: Neuronal acetylcholine receptor; alpha4/beta2 (Homo sapiens) (UniProt P17787+P43681); assay: Displacement of [3H]-epibatidine from recombinant human alpha4beta2 nACHR stably expressed in HEK cells at 10 uM measured after 90 mins by microbeta scintillation counting method relative to control; type: cell-based; outline: as §1
# D(3) dopamine receptor [11] = target: T1, D(3) dopamine receptor; assay: Antagonist activity at recombinant human D3 receptor expressed in CHOK1 cells assessed as inhibition of dopamine-induced beta arrestin2 recruitment preincubated for 30 mins followed by dopamine addition and measured after 90 mins by coelenterazine-based beta-galactosidase reporter gene assay; type: cell-based
# Histamine H1 receptor = Histamine H1 receptor (Homo sapiens, UniProt P35367); assay: Displacement of [3H]-pyrilamine from recombinant human H1 receptor stably expressed in HEK cell membranes measured after 90 mins by microbeta scintillation counting method
# Sequence of Histamine H1 receptor (P35367 whole entry): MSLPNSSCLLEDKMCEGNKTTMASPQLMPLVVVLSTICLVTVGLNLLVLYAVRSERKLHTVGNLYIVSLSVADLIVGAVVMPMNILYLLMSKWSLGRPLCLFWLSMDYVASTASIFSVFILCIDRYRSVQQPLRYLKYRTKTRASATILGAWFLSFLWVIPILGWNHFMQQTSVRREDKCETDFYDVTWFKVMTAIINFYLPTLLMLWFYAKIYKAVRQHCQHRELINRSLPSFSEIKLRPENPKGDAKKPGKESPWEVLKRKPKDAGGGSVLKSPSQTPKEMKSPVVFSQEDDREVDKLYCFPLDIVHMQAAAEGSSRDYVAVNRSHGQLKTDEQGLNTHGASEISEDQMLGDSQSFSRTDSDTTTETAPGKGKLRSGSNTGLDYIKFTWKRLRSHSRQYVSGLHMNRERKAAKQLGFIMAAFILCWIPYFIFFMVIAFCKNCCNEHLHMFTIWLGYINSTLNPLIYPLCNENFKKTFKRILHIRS
# [12] = target: Kappa-type opioid receptor (Homo sapiens) (UniProt P41145); assay: Displacement of [3H]-U69593 from KOR (unknown origin) at 10 uM after 90 mins by microbeta scintillation counting method relative to control; outline: as §1
# Sequence of Kappa-type opioid receptor (Homo sapiens) (P41145 whole entry): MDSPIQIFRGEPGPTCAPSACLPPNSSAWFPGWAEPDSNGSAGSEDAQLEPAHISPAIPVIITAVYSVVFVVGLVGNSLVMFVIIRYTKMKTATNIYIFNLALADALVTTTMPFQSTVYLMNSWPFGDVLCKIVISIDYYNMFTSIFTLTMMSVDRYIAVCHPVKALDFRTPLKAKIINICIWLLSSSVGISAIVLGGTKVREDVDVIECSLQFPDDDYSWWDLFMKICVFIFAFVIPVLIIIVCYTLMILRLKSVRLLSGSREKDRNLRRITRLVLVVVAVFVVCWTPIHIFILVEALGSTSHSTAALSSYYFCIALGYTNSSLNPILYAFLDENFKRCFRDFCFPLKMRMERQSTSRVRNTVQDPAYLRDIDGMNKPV
# [13] = target: 5-hydroxytryptamine receptor 2B (Homo sapiens, UniProt P41595); assay: Displacement of [3H]-LSD from recombinant human 5HT2B receptor stably expressed in HEK cell membranes measured after 90 mins by microbeta scintillation counting method
# Sequence of 5-hydroxytryptamine receptor 2B (P41595 whole entry): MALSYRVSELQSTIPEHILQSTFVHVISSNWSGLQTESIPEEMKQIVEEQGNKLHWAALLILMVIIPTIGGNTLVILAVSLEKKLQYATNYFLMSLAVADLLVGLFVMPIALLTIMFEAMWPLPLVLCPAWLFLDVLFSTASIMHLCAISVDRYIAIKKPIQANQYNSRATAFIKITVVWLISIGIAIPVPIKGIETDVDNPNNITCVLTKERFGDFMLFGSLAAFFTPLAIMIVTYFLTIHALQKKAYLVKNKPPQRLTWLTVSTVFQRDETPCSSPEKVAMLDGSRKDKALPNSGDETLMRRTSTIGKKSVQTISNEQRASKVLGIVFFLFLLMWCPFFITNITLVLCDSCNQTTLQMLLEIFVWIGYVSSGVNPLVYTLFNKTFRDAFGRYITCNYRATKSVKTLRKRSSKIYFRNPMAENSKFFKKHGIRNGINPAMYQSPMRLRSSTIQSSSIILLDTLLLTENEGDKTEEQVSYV
# [14] = target: 5-hydroxytryptamine receptor 6 (Homo sapiens) (UniProt P50406); assay: Displacement of [3H]-LSD from recombinant human 5HT6 receptor stably expressed in HEK cell membranes at 10 uM measured after 90 mins by microbeta scintillation counting method relative to control; outline: as §1
# [15] = target: Nicotinic acetylcholine receptor alpha2/beta4 (Homo sapiens) (UniProt P02708+P30926); assay: Displacement of [3H]-epibatidine from recombinant human alpha2beta4 nACHR stably expressed in HEK cells at 10 uM measured after 90 mins by microbeta scintillation counting method relative to control; type: cell-based; outline: as §1
# D(1A) dopamine receptor = D(1A) dopamine receptor (Homo sapiens, UniProt P21728); assay: Agonist activity at recombinant human D1 receptor expressed in CHOK1 cells assessed as induction of beta arrestin2 recruitment measured after 30 mins by coelenterazine-based beta-galactosidase reporter gene assay; type: cell-based
# [16] = target: Beta-3 adrenergic receptor (Homo sapiens) (UniProt P13945); assay: Displacement of [3H]-CGP12177 from recombinant human beta3 adrenergic stably expressed in HEK Flp-In cells at 10 uM measured after 90 mins by microbeta scintillation counting method relative to control; type: cell-based; outline: as §1
# Sequence of Beta-3 adrenergic receptor (Homo sapiens) (P13945 whole entry, looked up): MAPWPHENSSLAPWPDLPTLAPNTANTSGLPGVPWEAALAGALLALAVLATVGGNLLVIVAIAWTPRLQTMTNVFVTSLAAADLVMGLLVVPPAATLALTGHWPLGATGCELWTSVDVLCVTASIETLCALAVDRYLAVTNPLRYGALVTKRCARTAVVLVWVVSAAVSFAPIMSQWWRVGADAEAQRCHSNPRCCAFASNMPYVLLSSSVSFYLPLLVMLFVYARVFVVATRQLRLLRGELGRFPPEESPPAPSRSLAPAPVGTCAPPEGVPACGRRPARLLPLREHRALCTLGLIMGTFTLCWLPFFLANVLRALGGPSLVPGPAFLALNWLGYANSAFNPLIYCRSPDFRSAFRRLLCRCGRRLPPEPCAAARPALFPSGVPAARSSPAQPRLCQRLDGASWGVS
# [17] = target: Beta-2 adrenergic receptor (Homo sapiens) (UniProt P07550); assay: Displacement of [3H]-CGP12177 from recombinant human beta2 adrenergic stably expressed in HEK Flp-In cells at 10 uM measured after 90 mins by microbeta scintillation counting method relative to control; type: cell-based; outline: as §1
# [18] = target: Beta-1 adrenergic receptor (Homo sapiens) (UniProt P08588); assay: Displacement of [125I]-pindolol from recombinant human beta1 adrenergic stably expressed in CHO Flp-In cells at 10 uM measured after 90 mins by microbeta scintillation counting method relative to control; type: cell-based; outline: as §1
# Sequence of Beta-1 adrenergic receptor (Homo sapiens) (P08588 whole entry, looked up): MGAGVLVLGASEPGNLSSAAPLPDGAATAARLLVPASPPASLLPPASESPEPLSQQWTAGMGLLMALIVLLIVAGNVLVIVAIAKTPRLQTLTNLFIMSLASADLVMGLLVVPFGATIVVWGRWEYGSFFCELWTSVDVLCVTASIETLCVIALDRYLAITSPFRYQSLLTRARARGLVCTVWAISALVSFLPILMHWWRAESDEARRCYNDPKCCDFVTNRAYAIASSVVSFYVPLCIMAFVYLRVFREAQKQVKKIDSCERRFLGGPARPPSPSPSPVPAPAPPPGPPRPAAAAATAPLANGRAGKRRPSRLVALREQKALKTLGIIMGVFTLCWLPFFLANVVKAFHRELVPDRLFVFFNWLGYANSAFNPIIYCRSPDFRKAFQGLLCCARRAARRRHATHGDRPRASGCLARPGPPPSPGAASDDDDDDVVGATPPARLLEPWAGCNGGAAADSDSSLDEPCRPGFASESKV
# [19] = target: Neuronal acetylcholine receptor; alpha4/beta4 (Homo sapiens) (UniProt P30926+P43681); assay: Displacement of [3H]-epibatidine from recombinant human alpha4beta4 nACHR stably expressed in HEK cells at 10 uM measured after 90 mins by microbeta scintillation counting method relative to control; type: cell-based; outline: as §1
# [20] = target: Alpha-1B adrenergic receptor (Homo sapiens, UniProt P35368); assay: Displacement of [3H]-prazosin from recombinant human alpha1B adrenergic receptor transiently expressed in HEKT cells measured after 90 mins by microbeta scintillation counting method; type: cell-based
# Sequence of Alpha-1B adrenergic receptor (P35368 whole entry): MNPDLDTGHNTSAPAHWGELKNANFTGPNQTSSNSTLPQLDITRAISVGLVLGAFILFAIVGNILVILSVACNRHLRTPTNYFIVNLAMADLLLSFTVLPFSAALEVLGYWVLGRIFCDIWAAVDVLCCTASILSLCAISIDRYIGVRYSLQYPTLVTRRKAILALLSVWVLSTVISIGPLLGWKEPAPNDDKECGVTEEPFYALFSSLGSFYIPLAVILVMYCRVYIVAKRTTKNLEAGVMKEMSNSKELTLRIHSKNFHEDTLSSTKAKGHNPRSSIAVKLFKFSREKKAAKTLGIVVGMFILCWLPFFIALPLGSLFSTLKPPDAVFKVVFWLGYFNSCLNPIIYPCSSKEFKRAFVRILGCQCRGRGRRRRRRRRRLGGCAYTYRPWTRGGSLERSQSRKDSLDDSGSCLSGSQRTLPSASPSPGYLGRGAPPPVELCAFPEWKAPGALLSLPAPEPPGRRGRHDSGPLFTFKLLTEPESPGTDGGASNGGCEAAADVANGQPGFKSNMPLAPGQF
# [21] = target: 5-hydroxytryptamine receptor 1A (Homo sapiens, UniProt P08908); assay: Displacement of [3H]-Way100635 from recombinant human 5HT1A receptor transiently expressed in CHO cell membranes measured after 90 mins by microbeta scintillation counting method
# [22] = target: 5-hydroxytryptamine receptor 5A (Homo sapiens) (UniProt P47898); assay: Displacement of [3H]-LSD from recombinant human 5HT5A receptor stably expressed in Flp-In-CHO cell membranes at 10 uM measured after 90 mins by microbeta scintillation counting method relative to control; outline: as §1
# Sequence of 5-hydroxytryptamine receptor 5A (Homo sapiens) (P47898 whole entry): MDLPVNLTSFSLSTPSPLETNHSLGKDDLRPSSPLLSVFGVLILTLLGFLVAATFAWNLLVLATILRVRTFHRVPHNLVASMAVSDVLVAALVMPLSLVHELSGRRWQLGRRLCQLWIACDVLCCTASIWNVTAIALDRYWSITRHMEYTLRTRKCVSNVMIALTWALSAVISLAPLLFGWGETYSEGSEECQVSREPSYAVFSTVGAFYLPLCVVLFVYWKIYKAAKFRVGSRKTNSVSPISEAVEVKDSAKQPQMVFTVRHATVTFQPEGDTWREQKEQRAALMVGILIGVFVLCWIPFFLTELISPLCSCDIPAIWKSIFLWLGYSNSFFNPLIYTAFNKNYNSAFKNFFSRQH
# [23] = target: Mu-type opioid receptor (Homo sapiens) (UniProt P35372); assay: Displacement of [3H]-DAMGO from human MOR stably expressed in HEK cell membranes at 10 uM after 90 mins by microbeta scintillation counting method relative to control; outline: as §1
# [24] = target: Neuronal acetylcholine receptor; alpha3/beta2 (Homo sapiens) (UniProt P17787+P32297); assay: Displacement of [3H]-epibatidine from recombinant human alpha3beta2 nACHR stably expressed in HEK cells at 10 uM measured after 90 mins by microbeta scintillation counting method relative to control; type: cell-based; outline: as §1
inhibition [1],inhibition [2],inhibition [3],inhibition [4],Ki [5],Ki (D(3) dopamine receptor [6]),Ki [7],inhibition [8],inhibition [9],inhibition [10],IC50 (D(3) dopamine receptor [11]),Ki (Histamine H1 receptor),inhibition [12],Ki [13],inhibition [14],inhibition [15],EC50 (D(1A) dopamine receptor),inhibition [16],inhibition [17],inhibition [18],SMILES,also measured
< 50%,< 50%,< 50%,< 50%,49 nM,6 nM,433 nM,< 50%,< 50%,< 50%,8.7 nM,40 nM,< 50%,42 nM,< 50%,< 50%,Not Active,< 50%,60%,< 50%,COc1ccccc1N1CCN(CCCSc2nnc(-c3ccccc3)n2C)CC1,inhibition [19]: < 50%; Ki [20]: 94 nM; Ki [21]: 0.9 nM; inhibition [22]: < 50%; inhibition [23]: < 50%; inhibition [24]: < 50%
< 50%,< 50%,< 50%,< 50%,2180 nM,94 nM,1560 nM,< 50%,< 50%,< 50%,41.4 nM,8 nM,< 50%,2140 nM,< 50%,< 50%,Not Active,< 50%,< 50%,< 50%,COc1ccccc1N1CCC2(CCN(CCCSc3nnc(-c4ccccc4)n3C)CC2)CC1,inhibition [19]: < 50%; Ki [20]: 2170 nM; Ki [21]: 1300 nM; inhibition [22]: < 50%; inhibition [23]: < 50%; inhibition [24]: < 50%
